# Assay results from ChEMBL document CHEMBL4680121, “Development of (4-methoxyphenyl)-1H-tetrazol-5-amine regioisomers as a new class of selective antitubercular agents” (Eur J Med Chem, 2020).
# Assays:
# Klebsiella pneumoniae = assay: Antibacterial activity against Klebsiella pneumoniae ATCC 10031 assessed as bacterial growth inhibition measured after 18 hrs by two-fold serial microdilution method; format: functional
# Summary of the method: (§1)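 Two-fold serial broth microdilution in MH II medium following modified CLSI procedures. Compounds were dissolved in DMSO and diluted in medium to at most 1% solvent, tested from 0.03125 to 512 μg/ml. Final inoculum 10^6 CFU/ml. MIC was taken as the lowest concentration with no visible growth after 18 h at 35 °C.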
# [1] = tested on: Mycolicibacterium fortuitum; assay: Antibacterial activity against Mycobacterium fortuitum assessed as inhibition of microbial growth incubated for 1 week by MABA method; format: functional; conditions: 168 h, time 1 weeks
# Summary of the method: (§2)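 Microplate Alamar Blue assay using two-fold serial microdilution in Middlebrook 7H9 broth with 10% OADC, compounds 0.125–512 µg/ml from DMSO stocks. Inoculum came from fresh LJ culture, was adjusted to McFarland 1 and diluted 1:20. Plates were incubated 1 week at 37 °C, Alamar blue was added and plates were re-incubated 24 h. MIC was the lowest concentration preventing the blue-to-pink change. Each plate carried growth and sterile controls.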
# HaCaT [2] = assay: Cytotoxicity against human HaCaT cells assessed as reduction in cell viability measured after 72 hrs by MTT assay; format: cell-based
# Summary of the method: (§3)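 MTT viability assay on cells grown in DMEM with 10% heat-inactivated FBS, penicillin/streptomycin and 20 mM HEPES at 37 °C/5% CO2. Cells were seeded at 1×10^4 per well and allowed to adhere for 24 h, then the medium was refreshed. Compounds were added at 20–140 μM for 72 h at 37 °C, followed by MTT (0.5 mg/mL in serum-free medium) for 4 h. Untreated cells served as control. IC50 is the concentration giving 50% growth inhibition versus control.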
# [3] = tested on: Staphylococcus epidermidis; assay: Antibacterial activity against Staphylococcus epidermidis ATCC 12228 assessed as bacterial growth inhibition measured after 18 hrs by two-fold serial microdilution method; format: functional; summary of the method: as §1
# [4] = tested on: Mycobacterium tuberculosis; assay: Antitubercular activity against Mycobacterium tuberculosis Spec.192 assessed as inhibition of microbial growth incubated for 1 week by MABA method; format: functional; conditions: Mycobacterium tuberculosis, 192, 168 h; time 1 weeks
# Summary of the method: (§4)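 Microplate Alamar Blue assay in Middlebrook 7H9 broth with 10% OADC. Inoculum from fresh LJ culture was adjusted to McFarland 1 and diluted 1:20. DMSO stocks were two-fold serially diluted to final 0.125–512 µg/ml, with growth and sterile controls. Plates ran 1 week at 37 °C, then Alamar blue was added for 24 h. MIC is the lowest concentration preventing the blue-to-pink change.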
# [5] = tested on: Mycobacterium scrofulaceum; assay: Antibacterial activity against Mycobacterium scrofulaceum assessed as inhibition of microbial growth incubated for 1 week by MABA method; format: functional; conditions: 168 h, time 1 weeks; summary of the method: as §2
# Mycobacterium kansasii = assay: Antibacterial activity against Mycobacterium kansasii assessed as inhibition of microbial growth incubated for 1 week by MABA method; format: functional; conditions: 168 h, time 1 weeks; summary of the method: as §2
# [6] = tested on: Mycobacterium tuberculosis; assay: Antitubercular activity against Mycobacterium tuberculosis H37Rv ATCC 25618 assessed as inhibition of microbial growth incubated for 1 week by MABA method; format: functional; conditions: H37Rv ATCC 25618, 168 h, time 1 weeks; summary of the method: as §4
# V79 [7] = assay: Cytotoxicity against Chinese Hamster V79 cells assessed as reduction in cell viability at 100 uM measured after 72 hrs by MTT assay; format: cell-based, Cricetulus griseus; conditions: v79, 72 h; summary of the method: as §3
# Staphylococcus aureus [8] = assay: Antibacterial activity against Staphylococcus aureus ATCC 6538 assessed as bacterial growth inhibition measured after 18 hrs by two-fold serial microdilution method; format: functional; summary of the method: as §1
# HaCaT [9] = assay: Cytotoxicity against human HaCaT cells assessed as reduction in cell viability at 100 uM measured after 72 hrs by MTT assay; format: cell-based; summary of the method: as §3
# Proteus vulgaris = assay: Antibacterial activity against Proteus vulgaris NCTC 4635 assessed as bacterial growth inhibition measured after 18 hrs by two-fold serial microdilution method; format: functional; summary of the method: as §1
# Staphylococcus aureus [10] = assay: Antibacterial activity against Staphylococcus aureus NCTC 4163 assessed as bacterial growth inhibition measured after 18 hrs by two-fold serial microdilution method; format: functional; summary of the method: as §1
# V79 [11] = assay: Cytotoxicity against Chinese Hamster V79 cells assessed as reduction in cell viability measured after 72 hrs by MTT assay; format: cell-based; conditions: Cricetulus griseus, V79, 72 h; summary of the method: as §3
# [12] = tested on: Mycobacterium scrofulaceum; assay: Potency index, ratio of isoniazid MIC to test compound MIC for antibacterial activity against Mycobacterium scrofulaceum assessed as inhibition of microbial growth incubated for 1 week by MABA method; format: functional; conditions: time 1 weeks
# Escherichia coli = assay: Antibacterial activity against Escherichia coli ATCC 25922 assessed as bacterial growth inhibition measured after 18 hrs by two-fold serial microdilution method; format: functional; summary of the method: as §1
# Mycobacterium xenopi = assay: Antibacterial activity against Mycobacterium xenopi assessed as inhibition of microbial growth incubated for 1 week by MABA method; format: functional; conditions: 168 h, time 1 weeks; summary of the method: as §2
# [13] = tested on: Staphylococcus epidermidis; assay: Antibacterial activity against Staphylococcus epidermidis ATCC 35984/RP62A assessed as bacterial growth inhibition measured after 18 hrs by two-fold serial microdilution method; format: functional; summary of the method: as §1
# [14] = tested on: Staphylococcus epidermidis; assay: Antibacterial activity against Staphylococcus epidermidis ATCC 1457 assessed as bacterial growth inhibition measured after 18 hrs by two-fold serial microdilution method; format: functional; summary of the method: as §1
# Mycobacterium avium = assay: Antimycobacterial activity against Mycobacterium avium assessed as inhibition of microbial growth incubated for 1 week by MABA method; format: functional; conditions: 168 h, time 1 weeks; summary of the method: as §4
# Pseudomonas aeruginosa [15] = assay: Antibacterial activity against Pseudomonas aeruginosa NCTC 6749 assessed as bacterial growth inhibition measured after 18 hrs by two-fold serial microdilution method; format: functional; summary of the method: as §1
# Pseudomonas aeruginosa [16] = assay: Antibacterial activity against Pseudomonas aeruginosa PAO1 assessed as bacterial growth inhibition measured after 18 hrs by two-fold serial microdilution method; format: functional; summary of the method: as §1
# [17] = tested on: Mycobacterium intracellulare; assay: Antimycobacterial activity against Mycobacterium intracellulare assessed as inhibition of microbial growth incubated for 1 week by MABA method; format: functional; conditions: 168 h, time 1 weeks; summary of the method: as §2
structure (smiles),measurement,setting,value
COc1ccc(Nc2nnnn2-c2cccc(Cl)c2)cc1,MIC,Klebsiella pneumoniae,> 256 µg/mL
same,MIC,[1],512 µg/mL
same,IC50,HaCaT [2],103 µM
same,MIC,[3],> 256 µg/mL
same,MIC,[4],8 µg/mL
same,MIC,[5],2 µg/mL
same,MIC,Mycobacterium kansasii,512 µg/mL
same,MIC,[6],8 µg/mL
same,Activity,V79 [7],Non-Toxic
same,MIC,Staphylococcus aureus [8],> 256 µg/mL
same,Activity,HaCaT [9],Non-Toxic
same,MIC,Proteus vulgaris,> 256 µg/mL
same,MIC,Staphylococcus aureus [10],> 256 µg/mL
same,IC50,V79 [11],124 µM
same,Ratio,[12],32
same,MIC,Escherichia coli,> 256 µg/mL
same,MIC,Mycobacterium xenopi,512 µg/mL
same,MIC,[13],> 256 µg/mL
same,MIC,[14],> 256 µg/mL
same,MIC,Mycobacterium avium,64 µg/mL
same,MIC,Pseudomonas aeruginosa [15],> 256 µg/mL
same,MIC,Pseudomonas aeruginosa [16],> 256 µg/mL
same,MIC,[17],128 µg/mL
